What was measured:
Bcr/Abl fusion protein = Bcr/Abl fusion protein (Homo sapiens, UniProt P00519); assay: Inhibition of Bcr-Abl (unknown origin) after 60 mins by luminescent kinase assay; type: protein assay
K562 [1] = assay: Antiproliferative activity against human K562 cells after 48 hrs by MTT assay; type: functional, cell-based; settings: K562, 48 h
Outline: (§1)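 Human CML K562 line grown in RPMI-1640 with 10% FBS, penicillin G and streptomycin (100 units/ml each) at 37°C, 5% CO2. 2000 cells/well were seeded and compounds were added at four concentrations 48 h later, in triplicate. After 48 h exposure, MTT (5 mg/ml) was added for 4 h. Formazan was dissolved in DMSO and read at 490 nm. IC50 is the mean of three experiments.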

K562 [2] = assay: Antiproliferative activity against imatinib-resistant human K562 cells after 48 hrs by MTT assay; type: functional, cell-based; settings: K562, 48 h; outline: as §1

Sequence of Bcr/Abl fusion protein (P00519 whole entry, the tested form may be a part): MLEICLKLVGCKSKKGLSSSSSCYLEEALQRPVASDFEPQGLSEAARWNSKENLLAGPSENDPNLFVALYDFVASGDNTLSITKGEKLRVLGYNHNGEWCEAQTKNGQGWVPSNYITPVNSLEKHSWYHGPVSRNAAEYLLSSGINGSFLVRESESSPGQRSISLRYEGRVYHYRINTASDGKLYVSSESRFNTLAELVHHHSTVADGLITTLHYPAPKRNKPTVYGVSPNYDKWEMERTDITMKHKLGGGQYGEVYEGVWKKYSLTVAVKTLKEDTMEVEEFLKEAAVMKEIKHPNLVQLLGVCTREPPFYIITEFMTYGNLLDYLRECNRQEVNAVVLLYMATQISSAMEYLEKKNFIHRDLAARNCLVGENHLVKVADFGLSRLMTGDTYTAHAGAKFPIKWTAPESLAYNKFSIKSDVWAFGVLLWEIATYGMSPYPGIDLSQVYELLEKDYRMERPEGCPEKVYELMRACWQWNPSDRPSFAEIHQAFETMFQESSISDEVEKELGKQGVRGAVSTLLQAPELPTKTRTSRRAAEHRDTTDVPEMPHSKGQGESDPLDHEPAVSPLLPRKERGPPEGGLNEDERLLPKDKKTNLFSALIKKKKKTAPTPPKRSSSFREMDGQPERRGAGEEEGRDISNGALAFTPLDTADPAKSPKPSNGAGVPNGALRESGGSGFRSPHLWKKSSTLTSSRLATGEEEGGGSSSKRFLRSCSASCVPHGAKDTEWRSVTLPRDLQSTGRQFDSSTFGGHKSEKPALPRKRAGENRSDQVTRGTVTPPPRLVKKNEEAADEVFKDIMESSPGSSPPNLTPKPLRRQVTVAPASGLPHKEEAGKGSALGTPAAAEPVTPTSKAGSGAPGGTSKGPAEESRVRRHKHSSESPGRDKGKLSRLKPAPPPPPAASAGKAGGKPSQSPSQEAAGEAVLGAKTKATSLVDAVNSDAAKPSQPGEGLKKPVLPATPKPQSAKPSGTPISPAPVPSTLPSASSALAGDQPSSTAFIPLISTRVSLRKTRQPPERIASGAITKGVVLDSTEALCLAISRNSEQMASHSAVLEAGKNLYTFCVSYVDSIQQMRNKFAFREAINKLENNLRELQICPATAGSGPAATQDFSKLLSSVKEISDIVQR
Sequence of Bcr/Abl fusion protein (P11274 whole entry, further chain, the tested form may be a part): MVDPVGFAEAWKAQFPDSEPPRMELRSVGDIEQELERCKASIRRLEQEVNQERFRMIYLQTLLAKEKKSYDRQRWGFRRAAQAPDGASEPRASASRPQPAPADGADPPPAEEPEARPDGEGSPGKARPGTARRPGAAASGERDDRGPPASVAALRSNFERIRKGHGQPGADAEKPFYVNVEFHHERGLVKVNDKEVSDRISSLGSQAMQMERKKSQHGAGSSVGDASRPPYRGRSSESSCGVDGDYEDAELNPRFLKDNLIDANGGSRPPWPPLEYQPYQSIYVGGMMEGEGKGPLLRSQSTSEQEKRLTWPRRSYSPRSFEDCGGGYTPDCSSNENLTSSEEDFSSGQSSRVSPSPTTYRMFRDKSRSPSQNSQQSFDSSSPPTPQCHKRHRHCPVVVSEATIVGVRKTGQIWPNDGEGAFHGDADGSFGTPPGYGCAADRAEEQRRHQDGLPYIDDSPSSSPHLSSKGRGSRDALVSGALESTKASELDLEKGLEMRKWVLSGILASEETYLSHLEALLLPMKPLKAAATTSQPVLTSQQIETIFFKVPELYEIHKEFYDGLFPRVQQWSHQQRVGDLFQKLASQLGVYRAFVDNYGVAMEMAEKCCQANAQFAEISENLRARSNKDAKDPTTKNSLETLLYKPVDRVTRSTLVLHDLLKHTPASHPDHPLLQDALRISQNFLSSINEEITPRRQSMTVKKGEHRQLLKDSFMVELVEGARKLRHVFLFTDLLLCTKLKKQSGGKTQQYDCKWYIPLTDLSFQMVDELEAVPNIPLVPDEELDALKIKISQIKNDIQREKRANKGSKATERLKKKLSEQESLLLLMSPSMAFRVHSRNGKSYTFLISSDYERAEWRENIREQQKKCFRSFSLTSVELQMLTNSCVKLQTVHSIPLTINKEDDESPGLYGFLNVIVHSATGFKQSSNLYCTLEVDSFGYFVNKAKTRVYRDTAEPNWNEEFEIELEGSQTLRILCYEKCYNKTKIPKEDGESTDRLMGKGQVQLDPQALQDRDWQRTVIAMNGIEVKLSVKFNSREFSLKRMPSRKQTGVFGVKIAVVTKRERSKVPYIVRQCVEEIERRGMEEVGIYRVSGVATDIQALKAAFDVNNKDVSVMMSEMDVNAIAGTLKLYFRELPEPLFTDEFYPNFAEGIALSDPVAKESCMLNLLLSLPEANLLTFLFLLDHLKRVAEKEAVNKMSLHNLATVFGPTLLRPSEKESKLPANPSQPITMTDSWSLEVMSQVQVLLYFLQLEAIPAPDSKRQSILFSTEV

| SMILES | IC50 (Bcr/Abl fusion protein) | IC50 (K562 [1]) | IC50 (K562 [2]) |
| --- | --- | --- | --- |
| CN(C)c1cccc(C(=O)N2CCN(C(=O)c3ccc(-c4nccs4)cc3)CC2)c1 | 1.84 µM | 117 µM |  |
| CN(C)c1cccc(C(=O)N2CCN(C(=O)c3ccc(-c4cccs4)cc3)CC2)c1 | 0.321 µM | 96.7 µM |  |
| Cc1ccc(-c2ccc(C(=O)N3CCN(C(=O)c4cccc(N(C)C)c4)CC3)cc2)cn1 | > 500 µM | 110 µM |  |
| O=C(c1ccc(-c2nccs2)cc1)N1CCN(C(=O)c2ccc(Cl)cc2Cl)CC1 | > 500 µM | > 500 µM |  |
| Cc1ccc(NC(=O)c2ccc(CN3CCN(C)CC3)cc2)cc1Nc1nccc(-c2cccnc2)n1 [IMATINIB] |  | 1.16 µM | 15.7 µM |
| O=C(c1ccc(Br)cc1)N1CCN(C(=O)c2ccc(-c3cccs3)cc2)CC1 | 0.073 µM | 29.9 µM | 86.3 µM |
| Cc1ccnc(-c2ccc(C(=O)N3CCN(C(=O)c4cccc(F)c4)CC3)cc2)c1 | 63.3 µM | 74.2 µM | > 1000 µM |
| COc1cccc(C(=O)N2CCN(C(=O)c3ccc(-c4cccnc4)cc3)CC2)c1 | 60.7 µM | 140 µM |  |
| O=C(c1ccc(-c2cccs2)cc1)N1CCN(C(=O)c2cccc(F)c2)CC1 | 5.05 µM | 13.5 µM |  |
| Cc1ccc(-c2ccc(C(=O)N3CCN(C(=O)c4cccc(C(F)(F)F)c4)CC3)cc2)cn1 |  | 47.1 µM |  |
| COc1cccc(C(=O)N2CCN(C(=O)c3ccc(-c4nccs4)cc3)CC2)c1 | 0.016 µM | 271 µM | 492 µM |
| Cc1ccnc(-c2ccc(C(=O)N3CCN(C(=O)c4ccc(C(C)(C)C)cc4)CC3)cc2)c1 | > 500 µM | 58.3 µM |  |
| O=C(c1ccc(-c2cccnc2)cc1)N1CCN(C(=O)c2cccc(C(F)(F)F)c2)CC1 |  | 346 µM |  |
| COc1cccc(C(=O)N2CCN(C(=O)c3ccc(-c4ccccn4)cc3)CC2)c1 | 0.066 µM | 12.5 µM | 57.3 µM |
| Cc1ccc(-c2ccc(C(=O)N3CCN(C(=O)c4cccc(F)c4)CC3)cc2)cn1 | > 500 µM | 64.5 µM |  |
| CC(C)(C)c1ccc(C(=O)N2CCN(C(=O)c3ccc(-c4ccccn4)cc3)CC2)cc1 | 1.16 µM | 178 µM |  |
| Cc1ccnc(-c2ccc(C(=O)N3CCN(C(=O)c4cccc(N(C)C)c4)CC3)cc2)c1 | 19.1 µM | 31.4 µM |  |
| Cc1ccnc(-c2ccc(C(=O)N3CCN(C(=O)c4cccc(C(F)(F)F)c4)CC3)cc2)c1 | 0.112 µM | 41.6 µM | 947 µM |
| COc1cccc(C(=O)N2CCN(C(=O)c3ccc(-c4ccc(C)nc4)cc3)CC2)c1 | 0.143 µM | 261 µM | 304 µM |
| O=C(c1ccc(-c2ccccn2)cc1)N1CCN(C(=O)c2cccc(F)c2)CC1 |  | > 500 µM |  |
| COc1cccc(C(=O)N2CCN(C(=O)c3ccc(-c4cccs4)cc3)CC2)c1 | 89.7 µM | 152 µM |  |
| O=C(c1ccc(-c2ccccn2)cc1)N1CCN(C(=O)c2cccc(C(F)(F)F)c2)CC1 | > 500 µM | > 500 µM |  |
| COc1cccc(C(=O)N2CCN(C(=O)c3ccc(-c4cc(C)ccn4)cc3)CC2)c1 | 0.94 µM | 76.1 µM | 494 µM |
| CN(C)c1cccc(C(=O)N2CCN(C(=O)c3ccc(-c4cccnc4)cc3)CC2)c1 |  | > 500 µM |  |
| O=C(c1ccc(-c2cccnc2)cc1)N1CCN(C(=O)c2cccc(F)c2)CC1 | 0.276 µM | 63.4 µM | 81.6 µM |
| CN(C)c1cccc(C(=O)N2CCN(C(=O)c3ccc(-c4ccccn4)cc3)CC2)c1 | 45.6 µM | 29.7 µM |  |
| O=C(c1ccc(-c2cccs2)cc1)N1CCN(C(=O)c2ccc(Cl)cc2Cl)CC1 |  | 30.5 µM |  |
| O=C(c1ccc(Br)cc1)N1CCN(C(=O)c2ccc(-c3nccs3)cc2)CC1 | 0.421 µM | > 500 µM |  |
| O=C(c1ccc(-c2nccs2)cc1)N1CCN(C(=O)c2cccc(F)c2)CC1 | 444 µM | > 500 µM |  |

Reference: ChEMBL document CHEMBL3612025, “Synthesis and biological evaluation of novel aromatic-heterocyclic biphenyls as potent anti-leukemia agents” (Eur J Med Chem, 2015)
